Reference: ChEMBL document CHEMBL1152403, “Synthesis and evaluation of new endomorphin analogues modified at the Pro(2) residue” (Bioorg Med Chem Lett, 2009)
Where a SMILES comes first, the peptide text is derived from it. [ ]: non-standard residue; d: D form. Dha = C=C(N)C(=O)O

Columns and labels:
[1] = species on record: Rattus norvegicus; test: Selectivity ratio of Ki for delta opioid receptor in rat brain membrane to Ki for mu opioid receptor in rat brain membrane; type: cell membranes
[2] = target: Delta-type opioid receptor (Rattus norvegicus, UniProt P33533); test: Displacement of [3H][…] from delta opioid receptor in rat brain membrane by liquid scintillation counting; type: cell membranes
[3] = target: Mu-type opioid receptor (Rattus norvegicus, UniProt P33535); test: Displacement of [3H]DAMGO from mu opioid receptor in rat brain membrane by liquid scintillation counting; type: cell membranes
[4] = target: Delta-type opioid receptor (Mus musculus, UniProt P32300); test: Agonist activity at delta opioid receptor in mouse vas deference assessed as inhibition of electrically-stimulated contraction; type: functional
Outline: (§1)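 Isolated-tissue bioassay of inhibition of electrically evoked contraction (MVD for δ, GPI/LMMP for μ). IC50 is the mean of at least four experiments. IC50, relative potency and standard errors were obtained by fitting the data to the Hill equation by computerized non-linear least squares.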

[5] = target: Mu-type opioid receptor (Cavia porcellus, UniProt P97266); test: Agonist activity at mu opioid receptor in guinea pig ileum assessed as inhibition of electrically-stimulated contraction; type: functional, tissue-based; outline: as §1
[6] = target: Delta-type opioid receptor (Mus musculus) (UniProt P32300); test: Agonist activity at delta opioid receptor in mouse vas deference assessed as inhibition of electrically-stimulated contraction at 1 uM; type: functional
Chain of Delta-type opioid receptor (Mus musculus) (P32300 whole entry): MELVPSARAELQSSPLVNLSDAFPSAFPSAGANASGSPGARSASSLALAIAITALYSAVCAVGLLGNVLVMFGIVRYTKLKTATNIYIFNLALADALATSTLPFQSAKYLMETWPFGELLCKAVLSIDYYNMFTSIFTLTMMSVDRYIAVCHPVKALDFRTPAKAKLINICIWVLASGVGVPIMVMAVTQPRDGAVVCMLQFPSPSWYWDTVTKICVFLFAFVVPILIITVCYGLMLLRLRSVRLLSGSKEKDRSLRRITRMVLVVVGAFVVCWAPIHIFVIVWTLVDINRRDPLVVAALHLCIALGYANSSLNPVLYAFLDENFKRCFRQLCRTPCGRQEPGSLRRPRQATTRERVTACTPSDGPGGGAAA

Chain of Mu-type opioid receptor (Rattus norvegicus, UniProt P33535) (P33535 whole entry): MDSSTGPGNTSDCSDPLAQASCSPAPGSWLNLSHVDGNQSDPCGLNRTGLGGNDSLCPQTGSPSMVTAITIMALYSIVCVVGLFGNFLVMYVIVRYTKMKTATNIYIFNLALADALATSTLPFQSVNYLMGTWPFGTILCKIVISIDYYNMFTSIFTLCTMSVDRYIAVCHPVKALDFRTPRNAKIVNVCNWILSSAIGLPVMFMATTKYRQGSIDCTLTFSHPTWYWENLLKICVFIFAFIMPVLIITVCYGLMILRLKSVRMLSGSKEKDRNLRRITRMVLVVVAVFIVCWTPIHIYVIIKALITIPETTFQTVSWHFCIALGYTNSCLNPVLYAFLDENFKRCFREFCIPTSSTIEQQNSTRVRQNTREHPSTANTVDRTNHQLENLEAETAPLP
Chain of Delta-type opioid receptor (Rattus norvegicus, UniProt P33533) (P33533 whole entry): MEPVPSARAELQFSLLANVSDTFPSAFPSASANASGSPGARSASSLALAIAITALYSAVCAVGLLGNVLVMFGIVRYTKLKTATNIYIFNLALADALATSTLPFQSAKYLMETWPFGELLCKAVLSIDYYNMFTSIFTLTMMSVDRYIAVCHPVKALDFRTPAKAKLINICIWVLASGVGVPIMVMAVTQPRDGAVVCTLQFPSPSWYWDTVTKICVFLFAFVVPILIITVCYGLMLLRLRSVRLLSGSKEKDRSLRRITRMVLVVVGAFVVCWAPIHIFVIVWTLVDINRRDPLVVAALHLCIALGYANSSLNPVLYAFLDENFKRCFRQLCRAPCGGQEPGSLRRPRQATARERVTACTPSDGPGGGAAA
Chain of Delta-type opioid receptor (Mus musculus, UniProt P32300) (P32300 whole entry): as the sequence (P32300 whole entry) above
Chain of Mu-type opioid receptor (Cavia porcellus, UniProt P97266) (P97266 whole entry): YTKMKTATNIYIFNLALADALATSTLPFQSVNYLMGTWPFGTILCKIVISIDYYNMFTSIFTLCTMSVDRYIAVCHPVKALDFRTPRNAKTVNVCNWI

SMILES | Ratio Ki [1] | Ki [2] [nM] | Ki [3] [nM] | IC50 [4] [nM] | IC50 [5] [nM] | inhibition [6] [%]
C=C(NC(=O)[C@@H](N)Cc1ccc(O)cc1)C(=O)N[C@@H](Cc1ccccc1)C(=O)N[C@@H](Cc1ccccc1)C(N)=O (H-Y[Dha]FF-NH2) | 21 | 710 | 34 | – | – | –
NC(=O)[C@H](Cc1ccccc1)NC(=O)[C@H](Cc1c[nH]c2ccccc12)NC(=O)C1CN(C(=O)[C@@H](N)Cc2ccc(O)cc2)C1 | 1.2 | 40 | 34 | – | – | –
NC(=O)[C@H](Cc1ccccc1)NC(=O)[C@H](Cc1ccccc1)NC(=O)[C@@H]1C=CCN1C(=O)[C@@H](N)Cc1ccc(O)cc1 | – | – | 6.5 | 70000 | 14000 | –
NC(=O)[C@H](Cc1ccccc1)NC(=O)[C@H](Cc1ccccc1)NC(=O)C1CN(C(=O)[C@@H](N)Cc2ccc(O)cc2)C1 | 32 | 6900 | 210 | – | – | 13
NC(=O)[C@H](Cc1ccccc1)NC(=O)[C@H](Cc1ccccc1)NC(=O)[C@@H]1CCN1C(=O)[C@@H](N)Cc1ccc(O)cc1 | 920 | 5100 | 5.6 | – | – | –
NC(=O)[C@H](Cc1ccccc1)NC(=O)[C@H](Cc1c[nH]c2ccccc12)NC(=O)[C@@H]1CCN1C(=O)[C@@H](N)Cc1ccc(O)cc1 | 1500 | 3500 | 2.3 | – | – | –
